Experimental data reported in publication PMC7245055 (Chemical biology & drug design, 2019).
Converted amounts (≈) assume the structure as drawn. “Also recorded” adds a separate entry of the source.

Key:
INS-1 β-cells [1] = conditions: cited from earlier work
[2] = Thermodynamic turbidimetric aqueous solubility assay; assay type: physicochemical; conditions: for aqueous solubility (in words): turbidity at 620 nm in H2O; for solubility: pure water with 1% DMSO, 37 °C, water, kinetic from dmso stock
How it was run: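 DMSO solutions of test compound were serially diluted from 40 mM to 0.1 mM. Each was diluted 2 μL into ~198 μL pure water and shaken on a rotary shaker at 37 °C for 1–2 h to reach equilibrium solubility. Turbidity was measured as absorbance at 620 nm. Triplicate wells, reported as means ± SD.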

INS-1 β cells [3] = experiment: INS-1 cell viability against thapsigargin; assay type: cell-based, rat; conditions: TG 18 nM, 72 h, CellTiter-Glo
How it was run: (§1)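 INS-1 cells were plated in RPMI 1640 with 10% FBS at 5 × 10^3 cells/well and held 24 h at 37 °C. Test compound was pin-transferred, then stressor was added in medium: TG 18 nM or BFA 0.2 μg/mL. After 72 h the medium was removed and CellTiter-Glo (intracellular ATP) added; luminescence was read after 10 min. DMSO without stressor was normalized as 1. Data are means of 3 replicate wells, with 3 independent experiments.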

INS-1 β cells [4] = experiment: INS-1 cell viability against brefeldin A; assay type: cell-based, rat; conditions: BFA 0.2 μg/mL, 72 h, CellTiter-Glo
How it was run: as §1

INS-1 β-cells [5] = experiment: INS-1 β-cell viability against tunicamycin; assay type: cell-based, rat; conditions: INS-1 cells, Tm
How it was run: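 Rat INS-1 cells in RPMI 1640 with 10% FBS were seeded at 5 × 10^3 cells/well and held 24 h at 37 °C. Test compound was added as ten 2-fold serial titration points, then tunicamycin at 0.15 μg/mL final, for 72 h co-treatment. Viability was read as CellTiter-Glo luminescence (ATP) after 10 min. Maximum activity is % rescue, with Tm alone set as 0% and DMSO without Tm as 100%. EC50 was derived by curve fitting. Run in triplicate.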

Row | aqueous solubility (in words) [2] | SMILES | β-cell protective activity (in words) (INS-1 β-cells [5]) | further results
1 | – | Cc1ccc(C)c(CNC(=O)CNC(=O)c2cccc(Cl)c2C)c1 [Compound 5a, 3-Chloro-N-(2-((2,5-dimethylbenzyl)amino)-2-oxoethyl)-2-methylbenzamide] | – | solubility [2]: ~75 µM (≈ 25.9 µg/mL)
2 | – | Cc1c(Cl)cccc1C(=O)NCC(=O)NCCc1ccc(O)cc1 [Compound 5f, 3-Chloro-N-(2-((4-hydroxyphenethyl)amino)-2-oxoethyl)-2-methylbenzamide] | – | solubility [2]: ~200 µM (≈ 69.4 µg/mL)
3 | improved water solubility compare to 1 | Cc1c(Cl)cccc1C(=O)NCC(=O)NCc1ccc(C(F)(F)F)cc1 [Compound 5g, 3-Chloro-2-methyl-N-(2-oxo-2-((4-(trifluoromethyl)benzyl)amino)ethyl)benzamide] | – | –
4 | improved water solubility compare to 1 | COc1cc(CNC(=O)CNC(=O)c2cccc(Cl)c2C)ccc1O [Compound 5h, 3-Chloro-N-(2-((4-hydroxy-3-methoxybenzyl)amino)-2-oxoethyl)-2-methylbenzamide] | – | –
5 | – | O=C(CNC(=O)c1cccc(O)c1)NCc1ccc(C(F)(F)F)cc1 [Compound 5m, 3-Hydroxy-N-(2-oxo-2-((4-(trifluoromethyl)benzyl)amino)ethyl)benzamide] | – | reduction in viability of INS-1 cells treated with TG (INS-1 β cells [3]): significantly reversed; reduction in viability of INS-1 cells treated with BFA (INS-1 β cells [4]): significantly reversed
6 | – | COc1cc(CNC(=O)CNC(=O)c2cccc(O)c2)ccc1O [Compound 5n, 3-Hydroxy-N-(2-((4-hydroxy-3-methoxybenzyl)amino)-2-oxoethyl)benzamide] | significantly compromised activity | –
7 | – | COc1cc(C(=O)NCC(=O)NCc2ccc(C(F)(F)F)cc2)ccc1O [Compound 5o, 4-hydroxy-3-methoxy-N-(2-oxo-2-((4-(trifluoromethyl)benzyl)amino)ethyl)benzamide] | significantly compromised activity | –
8 | – | Cc1c(Cl)cccc1C(=O)NC(C)C(=O)NCc1ccc(C(F)(F)F)cc1 (stereo not shown) [Compound 5p, 3-Chloro-2-methyl-N-(1-oxo-1-((4-(trifluoromethyl)benzyl)amino)propan-2-yl)benzamide] | significantly less or not active | –
9 | – | Cc1c(Cl)cccc1C(=O)NC(Cc1ccc(O)cc1)C(=O)NCc1ccc(C(F)(F)F)cc1 (stereo not shown) [Compound 5q, 3-Chloro-N-(3-(4-hydroxyphenyl)-1-oxo-1-((4-(trifluoromethyl)benzyl)amino)propan-2-yl)-2-methylbenzamide] | significantly less or not active | –

Row | SMILES | aqueous solubility (in words) [2] | β-cell protective activity (in words) (INS-1 β-cells [5]) | further results
10 | Cc1ccc(C)c(NC(=O)c2nnn(-c3cccc(Cl)c3C)c2C)c1 [Compound 1, 1-(3-chloro-2-methylphenyl)-N-(2,5-dimethylphenyl)-5-methyl-1H-1,2,3-triazole-4-carboxamide, reference compound] | poor aqueous solubility; also recorded: limited aqueous solubility; also recorded: aqueous insolubility | – | concentration at which β cell protective activity is exhibited (INS-1 β-cells [1]; narrow range of doses): 5~10 μM; maximal activity (INS-1 β-cells [1]; protection of β cells against ER stress): 97%
